The text below walks through data of ChEMBL document CHEMBL2417369, “Synthesis and evaluation of heteroaryl substituted diazaspirocycles as scaffolds to probe the ATP-binding site of protein kinases” (Bioorg Med Chem, 2013).

Test [1] addresses T1, Serine/threonine-protein kinase Chk1 (Homo sapiens, UniProt O14757).
T1 sequence (O14757 whole entry): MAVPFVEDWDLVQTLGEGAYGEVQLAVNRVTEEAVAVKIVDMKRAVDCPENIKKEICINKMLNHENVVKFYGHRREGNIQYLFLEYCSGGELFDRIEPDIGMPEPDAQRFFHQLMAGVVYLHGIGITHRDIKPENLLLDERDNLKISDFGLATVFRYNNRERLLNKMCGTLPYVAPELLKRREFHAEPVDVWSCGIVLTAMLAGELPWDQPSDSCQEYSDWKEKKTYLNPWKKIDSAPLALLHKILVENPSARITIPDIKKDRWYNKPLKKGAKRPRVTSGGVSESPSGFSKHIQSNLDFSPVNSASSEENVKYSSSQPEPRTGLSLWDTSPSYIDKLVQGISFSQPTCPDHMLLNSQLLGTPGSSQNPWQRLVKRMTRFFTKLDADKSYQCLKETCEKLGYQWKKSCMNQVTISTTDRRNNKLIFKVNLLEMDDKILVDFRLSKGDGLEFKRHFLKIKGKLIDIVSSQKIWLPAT
In words: Inhibition of CHK1 (unknown origin) by Z'-Lyte assay. The gist of the method:
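CHK1 IC50 was obtained by titration in the Z'-Lyte assay format, run as an outsourced screening service.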

In test [2] the target is RAF proto-oncogene serine/threonine-protein kinase (Homo sapiens) (UniProt P04049). In words: Inhibition of c-RAF (unknown origin) at 30 uM by microfluidic mobility shift assay relative to control. In a few lines: (§1)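 Single-point screen against a 24-kinase panel in a commercial microfluidic assay format. Compounds were tested at 30 µM, with ATP at approximately the Km,[ATP] of each enzyme. H-89 was included on each assay plate as an internal control.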

In test [3] the target is Ribosomal protein S6 kinase beta-1 (Homo sapiens) (UniProt P23443). In words: Inhibition of p70S6K (unknown origin) at 30 uM by microfluidic mobility shift assay relative to control. In a few lines: as §1
The target in test [4] is Tyrosine-protein kinase HCK (Homo sapiens) (UniProt P08631). The test is described as follows: Inhibition of HCK (unknown origin) at 30 uM by microfluidic mobility shift assay relative to control. The gist of the method:
(§2)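 Single-point screen at 30 µM test compound across a 24-kinase panel in a microfluidic assay format. ATP was set near each enzyme's Km,[ATP]. […] The pan-AGC inhibitor H-89 served as an internal control on every assay plate.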

Test [5] addresses T2, MAP kinase-activated protein kinase 5 (Homo sapiens) (UniProt Q8IW41).
T2 sequence (whole entry): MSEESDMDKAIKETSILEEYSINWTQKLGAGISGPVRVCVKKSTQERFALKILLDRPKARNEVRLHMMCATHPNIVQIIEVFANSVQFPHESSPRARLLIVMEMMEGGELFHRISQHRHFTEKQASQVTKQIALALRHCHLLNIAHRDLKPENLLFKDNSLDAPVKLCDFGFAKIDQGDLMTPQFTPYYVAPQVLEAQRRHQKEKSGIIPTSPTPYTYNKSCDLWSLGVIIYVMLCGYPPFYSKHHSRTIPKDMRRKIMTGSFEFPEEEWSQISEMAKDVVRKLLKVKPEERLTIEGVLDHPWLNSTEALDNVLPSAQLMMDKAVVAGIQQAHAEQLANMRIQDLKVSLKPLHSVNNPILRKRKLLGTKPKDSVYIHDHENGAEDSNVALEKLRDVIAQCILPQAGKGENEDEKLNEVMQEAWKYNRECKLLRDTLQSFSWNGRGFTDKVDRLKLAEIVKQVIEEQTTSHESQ
In words: Inhibition of PRAK (unknown origin) at 30 uM by microfluidic mobility shift assay relative to control. The gist of the method: as §1

Test [6] addresses T3, Serine/threonine-protein kinase D1 (Homo sapiens) (UniProt Q15139).
T3 sequence (whole entry): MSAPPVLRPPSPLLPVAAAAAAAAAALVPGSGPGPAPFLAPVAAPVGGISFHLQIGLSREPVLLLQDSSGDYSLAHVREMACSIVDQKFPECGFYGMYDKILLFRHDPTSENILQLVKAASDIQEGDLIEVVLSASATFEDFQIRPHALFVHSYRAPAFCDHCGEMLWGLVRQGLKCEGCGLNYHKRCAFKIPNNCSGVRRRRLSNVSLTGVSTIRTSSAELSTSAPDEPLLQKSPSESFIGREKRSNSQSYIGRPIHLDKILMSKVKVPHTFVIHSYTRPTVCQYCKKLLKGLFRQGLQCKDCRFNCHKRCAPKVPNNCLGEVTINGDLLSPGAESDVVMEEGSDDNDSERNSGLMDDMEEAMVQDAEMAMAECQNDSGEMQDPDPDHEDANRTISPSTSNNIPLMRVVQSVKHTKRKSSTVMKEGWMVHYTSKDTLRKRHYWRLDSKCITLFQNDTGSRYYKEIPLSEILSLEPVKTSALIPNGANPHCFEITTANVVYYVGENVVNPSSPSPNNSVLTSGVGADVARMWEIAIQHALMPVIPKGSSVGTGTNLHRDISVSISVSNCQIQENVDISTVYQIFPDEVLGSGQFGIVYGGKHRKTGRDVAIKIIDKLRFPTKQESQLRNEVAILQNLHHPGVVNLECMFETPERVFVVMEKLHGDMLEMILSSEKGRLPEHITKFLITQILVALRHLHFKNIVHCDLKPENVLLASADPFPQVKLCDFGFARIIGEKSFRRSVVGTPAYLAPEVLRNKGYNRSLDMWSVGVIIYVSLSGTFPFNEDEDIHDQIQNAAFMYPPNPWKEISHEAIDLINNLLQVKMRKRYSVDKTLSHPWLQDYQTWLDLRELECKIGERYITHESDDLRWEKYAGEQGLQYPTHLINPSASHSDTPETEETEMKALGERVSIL
In words: Inhibition of PKD1 (unknown origin) at 30 uM by microfluidic mobility shift assay relative to control. In a few lines:
as §1

In test [7] the target is Cyclin-dependent kinase 2 (Homo sapiens) (UniProt P24941). The test is described as follows: Inhibition of CDK2 (unknown origin) at 30 uM by microfluidic mobility shift assay relative to control. In a few lines:
as §2

In test [8] the target is Insulin-like growth factor 1 receptor (Homo sapiens) (UniProt P08069). The test is described as follows: Inhibition of IGF1R (unknown origin) at 30 uM by microfluidic mobility shift assay relative to control. The gist of the method: as §2
For test [9], the target named is Protein kinase C gamma type (Homo sapiens) (UniProt P05129). The test is described as follows: Inhibition of PKCgamma (unknown origin) at 30 uM by microfluidic mobility shift assay relative to control. The gist of the method: as §1
Test [10] deals with Fibroblast growth factor receptor 2 (Homo sapiens), P21802 [N549H]. The test is described as follows: Inhibition of FGFR2 N549H mutant (unknown origin) at 30 uM by microfluidic mobility shift assay relative to control. The gist of the method: as §2
Test [11] concerns Tyrosine-protein kinase ABL1 (Homo sapiens), P00519 [Q252H]. The test is described as follows: Inhibition of ABL Q252H mutant (unknown origin) at 30 uM by microfluidic mobility shift assay relative to control. Type of test: protein assay. The gist of the method: as §2
Test [12] has as its target Serine/threonine-protein kinase PAK 2 (Homo sapiens) (UniProt Q13177). The test is described as follows: Inhibition of PAK2 (unknown origin) at 30 uM by microfluidic mobility shift assay relative to control. The gist of the method:
as §2

Tyrosine-protein kinase HCK (Homo sapiens), sequence (P08631 2-526 limits assumed): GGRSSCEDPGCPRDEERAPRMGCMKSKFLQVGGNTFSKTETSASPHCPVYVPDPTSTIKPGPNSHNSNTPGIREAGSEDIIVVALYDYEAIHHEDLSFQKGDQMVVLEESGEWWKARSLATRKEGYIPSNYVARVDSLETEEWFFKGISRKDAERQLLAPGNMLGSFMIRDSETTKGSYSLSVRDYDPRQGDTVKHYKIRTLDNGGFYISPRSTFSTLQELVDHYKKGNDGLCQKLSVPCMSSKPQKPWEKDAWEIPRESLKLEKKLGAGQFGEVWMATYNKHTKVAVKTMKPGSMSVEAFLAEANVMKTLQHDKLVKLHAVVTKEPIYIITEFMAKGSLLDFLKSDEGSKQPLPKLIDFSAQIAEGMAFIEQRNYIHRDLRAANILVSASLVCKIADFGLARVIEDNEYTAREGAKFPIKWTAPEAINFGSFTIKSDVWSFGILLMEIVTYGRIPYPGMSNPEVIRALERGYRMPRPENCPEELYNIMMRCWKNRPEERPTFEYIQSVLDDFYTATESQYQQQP
RAF proto-oncogene serine/threonine-protein kinase (Homo sapiens), sequence (P04049 whole entry): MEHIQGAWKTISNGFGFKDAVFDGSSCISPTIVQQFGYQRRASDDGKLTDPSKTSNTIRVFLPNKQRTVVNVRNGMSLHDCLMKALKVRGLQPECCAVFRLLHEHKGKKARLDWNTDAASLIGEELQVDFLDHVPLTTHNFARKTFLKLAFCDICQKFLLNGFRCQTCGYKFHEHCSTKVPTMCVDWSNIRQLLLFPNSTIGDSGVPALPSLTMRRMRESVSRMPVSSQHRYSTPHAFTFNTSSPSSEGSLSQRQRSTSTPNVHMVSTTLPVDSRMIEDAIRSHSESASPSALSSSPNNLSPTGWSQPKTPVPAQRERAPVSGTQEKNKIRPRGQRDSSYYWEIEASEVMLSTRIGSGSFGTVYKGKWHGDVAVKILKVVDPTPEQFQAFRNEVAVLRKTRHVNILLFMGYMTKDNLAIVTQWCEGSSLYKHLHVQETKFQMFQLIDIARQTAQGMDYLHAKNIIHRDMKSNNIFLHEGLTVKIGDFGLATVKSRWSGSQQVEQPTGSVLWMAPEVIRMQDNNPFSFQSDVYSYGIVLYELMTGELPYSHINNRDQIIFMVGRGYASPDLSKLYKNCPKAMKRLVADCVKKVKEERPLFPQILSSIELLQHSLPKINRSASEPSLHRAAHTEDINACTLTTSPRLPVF
Ribosomal protein S6 kinase beta-1 (Homo sapiens), sequence (P23443 whole entry, looked up): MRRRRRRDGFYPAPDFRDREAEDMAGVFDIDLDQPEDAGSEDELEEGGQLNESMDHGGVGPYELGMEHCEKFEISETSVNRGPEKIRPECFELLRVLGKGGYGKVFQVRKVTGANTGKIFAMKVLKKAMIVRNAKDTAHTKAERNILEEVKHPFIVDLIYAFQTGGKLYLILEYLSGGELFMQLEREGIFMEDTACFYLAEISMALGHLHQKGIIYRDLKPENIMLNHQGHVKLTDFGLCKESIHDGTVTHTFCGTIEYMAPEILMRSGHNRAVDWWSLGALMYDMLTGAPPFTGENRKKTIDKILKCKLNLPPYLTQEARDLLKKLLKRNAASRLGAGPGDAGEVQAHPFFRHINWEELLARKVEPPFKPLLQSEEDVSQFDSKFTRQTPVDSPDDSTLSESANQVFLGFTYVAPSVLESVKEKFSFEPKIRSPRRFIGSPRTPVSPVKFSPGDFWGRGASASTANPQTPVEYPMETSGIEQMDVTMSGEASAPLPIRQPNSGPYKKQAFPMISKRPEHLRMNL
Fibroblast growth factor receptor 2 (Homo sapiens), P21802 [N549H], sequence (P21802 whole entry N549H): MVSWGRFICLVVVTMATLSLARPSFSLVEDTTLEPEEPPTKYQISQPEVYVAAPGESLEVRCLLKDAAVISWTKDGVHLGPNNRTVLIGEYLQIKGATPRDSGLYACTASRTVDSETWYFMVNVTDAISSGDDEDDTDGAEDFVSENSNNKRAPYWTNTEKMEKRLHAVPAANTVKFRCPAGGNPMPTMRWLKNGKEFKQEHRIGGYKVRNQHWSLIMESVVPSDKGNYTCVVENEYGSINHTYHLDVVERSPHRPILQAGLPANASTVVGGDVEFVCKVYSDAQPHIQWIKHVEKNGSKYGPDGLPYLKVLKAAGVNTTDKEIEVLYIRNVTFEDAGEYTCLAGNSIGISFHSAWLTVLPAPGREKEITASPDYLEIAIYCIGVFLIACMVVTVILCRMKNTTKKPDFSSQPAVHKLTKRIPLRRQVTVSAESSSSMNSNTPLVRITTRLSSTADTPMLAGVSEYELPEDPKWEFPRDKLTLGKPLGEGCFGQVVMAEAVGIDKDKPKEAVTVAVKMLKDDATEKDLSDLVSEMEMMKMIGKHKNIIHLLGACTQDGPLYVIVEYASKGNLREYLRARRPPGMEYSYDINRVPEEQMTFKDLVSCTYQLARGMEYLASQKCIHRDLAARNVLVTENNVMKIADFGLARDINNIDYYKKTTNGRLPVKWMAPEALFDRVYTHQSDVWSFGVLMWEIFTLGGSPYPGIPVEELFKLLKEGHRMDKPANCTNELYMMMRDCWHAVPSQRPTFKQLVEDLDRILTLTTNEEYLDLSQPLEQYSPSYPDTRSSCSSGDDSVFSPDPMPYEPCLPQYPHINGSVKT
Insulin-like growth factor 1 receptor (Homo sapiens), sequence (P08069 31-736 limits assumed): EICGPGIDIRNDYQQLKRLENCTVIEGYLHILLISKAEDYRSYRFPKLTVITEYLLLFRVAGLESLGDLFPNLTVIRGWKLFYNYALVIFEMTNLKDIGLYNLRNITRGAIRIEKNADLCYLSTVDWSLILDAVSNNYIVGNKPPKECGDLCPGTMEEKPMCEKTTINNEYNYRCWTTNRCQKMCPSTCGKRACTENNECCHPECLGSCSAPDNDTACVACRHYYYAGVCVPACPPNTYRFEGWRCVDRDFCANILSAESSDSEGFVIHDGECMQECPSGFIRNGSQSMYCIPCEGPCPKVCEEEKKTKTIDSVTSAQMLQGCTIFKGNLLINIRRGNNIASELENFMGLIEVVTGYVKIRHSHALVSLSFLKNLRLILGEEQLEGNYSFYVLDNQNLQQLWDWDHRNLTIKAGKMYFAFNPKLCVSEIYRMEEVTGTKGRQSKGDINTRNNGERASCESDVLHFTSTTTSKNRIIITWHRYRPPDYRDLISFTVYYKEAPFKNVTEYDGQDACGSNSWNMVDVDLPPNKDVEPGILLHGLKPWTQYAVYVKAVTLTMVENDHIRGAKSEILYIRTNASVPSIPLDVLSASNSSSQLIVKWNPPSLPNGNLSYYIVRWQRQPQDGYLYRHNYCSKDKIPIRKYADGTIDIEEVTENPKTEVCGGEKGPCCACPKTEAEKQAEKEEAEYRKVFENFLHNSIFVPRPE
Insulin-like growth factor 1 receptor (Homo sapiens), sequence (P08069 741-1367 limits assumed): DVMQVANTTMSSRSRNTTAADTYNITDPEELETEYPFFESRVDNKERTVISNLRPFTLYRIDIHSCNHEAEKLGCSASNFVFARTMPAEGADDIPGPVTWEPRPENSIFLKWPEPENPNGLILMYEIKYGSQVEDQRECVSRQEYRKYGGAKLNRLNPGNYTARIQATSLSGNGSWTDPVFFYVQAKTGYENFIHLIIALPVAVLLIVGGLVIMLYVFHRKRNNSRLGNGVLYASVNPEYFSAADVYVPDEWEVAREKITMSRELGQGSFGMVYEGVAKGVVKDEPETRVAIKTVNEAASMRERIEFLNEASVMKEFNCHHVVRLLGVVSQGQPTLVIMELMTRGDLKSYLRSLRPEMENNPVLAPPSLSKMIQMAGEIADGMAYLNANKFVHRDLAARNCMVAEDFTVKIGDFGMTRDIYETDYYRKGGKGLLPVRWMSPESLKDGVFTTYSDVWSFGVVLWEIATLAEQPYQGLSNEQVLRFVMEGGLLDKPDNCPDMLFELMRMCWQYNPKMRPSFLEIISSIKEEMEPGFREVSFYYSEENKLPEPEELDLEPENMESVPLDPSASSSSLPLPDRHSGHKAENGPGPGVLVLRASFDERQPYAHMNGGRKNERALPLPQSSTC
Serine/threonine-protein kinase PAK 2 (Homo sapiens), sequence (Q13177 whole entry): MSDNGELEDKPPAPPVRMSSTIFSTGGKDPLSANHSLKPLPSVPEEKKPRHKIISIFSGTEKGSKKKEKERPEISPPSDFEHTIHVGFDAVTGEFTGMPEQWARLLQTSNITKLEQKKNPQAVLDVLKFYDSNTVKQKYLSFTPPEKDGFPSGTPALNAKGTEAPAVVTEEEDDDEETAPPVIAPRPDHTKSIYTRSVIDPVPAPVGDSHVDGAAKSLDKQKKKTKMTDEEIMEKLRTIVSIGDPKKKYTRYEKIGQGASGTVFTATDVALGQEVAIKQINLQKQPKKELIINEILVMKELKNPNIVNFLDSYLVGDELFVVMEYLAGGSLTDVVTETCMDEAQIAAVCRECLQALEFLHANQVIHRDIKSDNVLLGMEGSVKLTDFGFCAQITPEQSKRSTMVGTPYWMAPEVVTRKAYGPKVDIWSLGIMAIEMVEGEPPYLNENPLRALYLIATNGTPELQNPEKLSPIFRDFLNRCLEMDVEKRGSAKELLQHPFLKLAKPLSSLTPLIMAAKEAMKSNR

For orientation: IC50 means the midpoint of a concentration-inhibition curve. Low readings indicate greater potency, high ones weaker potency. On to `c1nc(N2CCC3(CCCNC3)CC2)c2nc[nH]c2n1`, for which, in test [1], the IC50 was found to be 1.8 µM.

The compound `O=S(=O)(c1cccc2cnccc12)N1CCCC2(CCCNC2)C1` (stereo unspecified) returned an IC50 in [1] of 12.8 µM.

Broadly, the inhibition is the drop in the measured response relative to a control, in per cent. With `c1ccc(CC2CCC3(CCN(c4ncnc5[nH]cnc45)CC3)NC2)cc1` (racemic), the inhibition in test [2] came out at 11%; in test [3] it was 47%; in test [4] it was 15%; in test [5], 12%; in test [6] it was 12%; in test [7], 15%. Further, the inhibition amounted to 5% in test [8]; 53% in test [9]; 15% in [10]; 30% in [11]; 13% in [12].

As for `c1ccc(CC2CCNC3(CCN(c4ncnc5[nH]cnc45)CC3)C2)cc1` (racemic), the inhibition is 15% in [2]; 98% in test [3]; 22% in test [4]; 8% in test [5]; 72% in test [6]; 21% in [7]. Besides, the inhibition was determined as 5% in test [8]; 86% in test [9]; 22% in test [10]; 12% in test [11]; 19% in test [12].

In turn, `c1nc(N2CCC3(CCCCN3)CC2)c2nc[nH]c2n1` yielded an IC50 in test [1] of 18 µM.

Turning to `c1ccc(C2CCNC3(CCN(c4ncnc5[nH]cnc45)CC3)C2)cc1` (racemic), the inhibition in test [2] is 13%; in test [3], 95%; in test [4], 41%; in test [5] it was 14%; in test [6] it was 44%; in [7] it was 19%. Also, the inhibition in [8] was found to be 5%; in [9], 77%; in test [10], 20%; in test [11], 30%; in test [12], 20%.
